Consider 2 molecules from ChEMBL document CHEMBL1154352, “Toll-like receptor 7 selective synthetic oligoribonucleotide agonists: synthesis and structure-activity relationship studies” (J Med Chem, 2009).

The structures appear in SMILES notation. The source made the active and inactive calls. The rule behind the calls is not given here.

Series [1] can be described thus: Metabolic stability in human serum assessed as full length product remaining after 10 mins by HPLC. Type of series: ADME, cell-free. To be noted: read-out: Stability. The method, boiled down:
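About 0.5 A260 units compound in 1% human serum in PBS, 37 °C; aliquot taken at 10 min, analysed by anion-exchange HPLC for percent intact full-length product.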

Series [2] concerns the target T1, Toll-like receptor 8 (Homo sapiens) (UniProt Q9NR97).
T1 sequence (whole entry): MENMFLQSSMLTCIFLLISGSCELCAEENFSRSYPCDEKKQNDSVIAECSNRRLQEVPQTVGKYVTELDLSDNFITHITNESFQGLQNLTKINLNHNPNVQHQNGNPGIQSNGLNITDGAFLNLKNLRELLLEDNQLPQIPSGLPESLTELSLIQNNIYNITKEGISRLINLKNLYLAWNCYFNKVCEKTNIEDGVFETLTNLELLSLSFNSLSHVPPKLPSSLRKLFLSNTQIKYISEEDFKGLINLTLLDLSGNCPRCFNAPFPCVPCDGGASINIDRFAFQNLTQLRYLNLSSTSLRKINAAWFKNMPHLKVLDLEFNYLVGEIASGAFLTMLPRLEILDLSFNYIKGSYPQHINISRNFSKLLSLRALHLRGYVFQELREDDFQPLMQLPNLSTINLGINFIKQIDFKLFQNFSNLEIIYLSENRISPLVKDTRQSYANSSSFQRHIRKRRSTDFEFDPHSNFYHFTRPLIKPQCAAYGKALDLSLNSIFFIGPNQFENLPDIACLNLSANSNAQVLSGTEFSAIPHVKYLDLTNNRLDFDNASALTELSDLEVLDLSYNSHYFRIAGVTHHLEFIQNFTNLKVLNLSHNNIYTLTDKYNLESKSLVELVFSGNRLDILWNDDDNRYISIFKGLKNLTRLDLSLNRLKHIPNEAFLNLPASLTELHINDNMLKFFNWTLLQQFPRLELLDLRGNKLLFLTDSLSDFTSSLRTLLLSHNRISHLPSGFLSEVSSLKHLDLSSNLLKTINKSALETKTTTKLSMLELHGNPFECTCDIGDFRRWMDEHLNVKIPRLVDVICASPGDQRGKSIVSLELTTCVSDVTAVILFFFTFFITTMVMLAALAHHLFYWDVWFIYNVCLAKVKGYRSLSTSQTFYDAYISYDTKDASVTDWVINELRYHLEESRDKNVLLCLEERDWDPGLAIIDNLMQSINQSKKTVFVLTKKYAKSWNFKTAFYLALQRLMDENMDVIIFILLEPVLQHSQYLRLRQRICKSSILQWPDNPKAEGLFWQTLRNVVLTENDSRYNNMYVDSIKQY
As to the kind of experiment: Activation of human TLR8 expressed in HEK293XL assessed as fold induction of NF-kappaB activity at 50 ug/ml after 18 hrs by reporter gene assay relative to control. The method, boiled down:
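HEK293 cells stably expressing human TLR7 or TLR8, transiently transfected with SEAP reporter plasmid; medium replaced, SIMRA compounds added, 18 h incubation. Supernatant SEAP measured by QuantiBlue; expressed as fold increase in NF-κB activity over PBS control. Tabulated data at 50 μg/mL, representative of three independent experiments.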

The target in series [3] is T2, Toll-like receptor 9 (Mus musculus) (UniProt Q9EQU3).
T2 sequence (whole entry): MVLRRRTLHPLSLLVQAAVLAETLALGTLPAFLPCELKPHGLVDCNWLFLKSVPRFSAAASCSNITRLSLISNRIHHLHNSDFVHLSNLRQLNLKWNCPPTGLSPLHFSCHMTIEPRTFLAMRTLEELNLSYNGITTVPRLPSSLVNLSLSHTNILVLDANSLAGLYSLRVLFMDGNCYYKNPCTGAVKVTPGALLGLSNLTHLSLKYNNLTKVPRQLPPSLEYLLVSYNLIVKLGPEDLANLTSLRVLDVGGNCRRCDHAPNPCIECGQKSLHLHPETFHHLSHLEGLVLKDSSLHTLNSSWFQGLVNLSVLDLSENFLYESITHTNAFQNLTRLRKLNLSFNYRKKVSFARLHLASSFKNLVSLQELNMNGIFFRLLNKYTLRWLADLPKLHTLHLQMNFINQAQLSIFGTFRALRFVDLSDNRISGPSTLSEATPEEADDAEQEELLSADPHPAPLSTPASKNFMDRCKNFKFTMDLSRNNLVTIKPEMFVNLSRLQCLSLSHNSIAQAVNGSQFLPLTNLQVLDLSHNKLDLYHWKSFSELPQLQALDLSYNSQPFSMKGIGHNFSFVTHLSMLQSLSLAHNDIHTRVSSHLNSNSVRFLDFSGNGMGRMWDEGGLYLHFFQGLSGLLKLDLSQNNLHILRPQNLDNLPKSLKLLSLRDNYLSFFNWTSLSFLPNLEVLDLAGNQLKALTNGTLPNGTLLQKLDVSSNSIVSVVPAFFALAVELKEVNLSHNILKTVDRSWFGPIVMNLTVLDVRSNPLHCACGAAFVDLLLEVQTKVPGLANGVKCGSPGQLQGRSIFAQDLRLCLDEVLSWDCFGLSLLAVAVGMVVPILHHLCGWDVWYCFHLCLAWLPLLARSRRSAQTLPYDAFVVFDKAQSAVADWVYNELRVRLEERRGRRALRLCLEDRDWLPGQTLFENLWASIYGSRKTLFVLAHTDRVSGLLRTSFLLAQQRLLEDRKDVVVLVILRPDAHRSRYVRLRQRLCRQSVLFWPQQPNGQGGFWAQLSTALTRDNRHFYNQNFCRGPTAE
Put plainly: Activation of mouse TLR9 expressed in HEK293 assessed as induction of NF-kappaB activity reporter gene assay. Type of series: cell-based.

The target of series [4] is Toll-like receptor 3 (Homo sapiens) (UniProt O15455). As to the kind of experiment: Activation of human TLR3 expressed in HEK293 assessed as induction of NF-kappaB activity reporter gene assay. Type of series: cell-based.
Sequence of Toll-like receptor 3 (Homo sapiens) (O15455 whole entry): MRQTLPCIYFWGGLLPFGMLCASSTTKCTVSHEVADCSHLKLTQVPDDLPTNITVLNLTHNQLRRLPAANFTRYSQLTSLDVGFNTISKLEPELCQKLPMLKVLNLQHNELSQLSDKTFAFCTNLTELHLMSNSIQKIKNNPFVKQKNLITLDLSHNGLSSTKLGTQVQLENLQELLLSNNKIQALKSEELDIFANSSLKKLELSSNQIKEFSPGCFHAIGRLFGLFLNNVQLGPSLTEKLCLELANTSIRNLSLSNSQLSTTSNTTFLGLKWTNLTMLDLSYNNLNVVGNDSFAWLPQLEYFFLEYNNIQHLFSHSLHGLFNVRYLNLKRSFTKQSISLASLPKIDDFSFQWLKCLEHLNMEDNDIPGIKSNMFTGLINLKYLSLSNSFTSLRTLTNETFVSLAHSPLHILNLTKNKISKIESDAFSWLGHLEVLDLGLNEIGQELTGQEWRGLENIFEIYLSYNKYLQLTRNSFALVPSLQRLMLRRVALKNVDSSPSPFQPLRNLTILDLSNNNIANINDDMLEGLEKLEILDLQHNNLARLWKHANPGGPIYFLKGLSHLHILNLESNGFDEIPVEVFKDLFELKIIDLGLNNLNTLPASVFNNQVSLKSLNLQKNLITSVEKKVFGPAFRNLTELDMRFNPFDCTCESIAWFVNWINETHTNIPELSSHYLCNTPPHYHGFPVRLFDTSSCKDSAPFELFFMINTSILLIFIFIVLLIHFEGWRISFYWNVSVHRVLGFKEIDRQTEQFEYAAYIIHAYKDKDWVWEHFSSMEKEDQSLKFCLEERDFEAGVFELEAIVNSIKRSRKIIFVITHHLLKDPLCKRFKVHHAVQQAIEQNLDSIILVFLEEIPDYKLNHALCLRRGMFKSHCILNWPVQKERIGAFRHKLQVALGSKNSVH
The subject of series [5] is Splenocyte. As to the kind of experiment: Immunomodulatory activity in C57BL/6 mouse splenocytes bearing TLR7 receptor assessed as IL6 release at 100 ug/ml after 24 hrs by ELISA. Type of series: functional, cell-based. The method, boiled down:
(§1)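 C57BL/6 splenocytes in RPMI 1640 with 10% FBS, penicillin/streptomycin, 2 mM L-glutamine, plated at 5 × 10^6 cells/mL; compounds in PBS added, 37 °C for 24 h. Supernatant IL-12 and IL-6 by ELISA; representative of three independent experiments.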

In series [6] the test system is Splenocyte. Put plainly: Immunomodulatory activity in C57BL/6 mouse splenocytes bearing TLR7 receptor assessed as IL12 release at 100 ug/ml after 24 hrs by ELISA. Type of series: functional, cell-based. The method, boiled down:
as §1

Regarding `Nc1ccn([C@@H]2O[C@H](COP(=O)(S)O[C@H]3[C@@H](O)[C@H](n4cnc5c(N)ncnc54)O[C@@H]3COP(=O)(S)O[C@H]3[C@@H](O)[C@H](n4ccc5c(=O)[nH]c(N)nc54)O[C@@H]3COP(=O)(S)O[C@H]3[C@@H](O)[C@H](n4ccc(=O)[nH]c4=O)O[C@@H]3CO)[C@@H](OP(=O)(S)OC[C@H]3O[C@@H](n4ccc5c(=O)[nH]c(N)nc54)[C@H](O)[C@@H]3OP(=O)(S)OC[C@H]3O[C@@H](n4cnc5c(N)ncnc54)[C@H](O)[C@@H]3OC[C@H]3O[C@@H](n4ccc(=O)[nH]c4=O)[C@H](O)[C@@H]3OP(=O)(S)ON[C@H]3O[C@@H](n4ccc5c(=O)[nH]c(N)nc54)[C@H](O)[C@@H]3OP(=O)(S)OC[C@H]3O[C@@H](n4cnc5c(N)ncnc54)[C@H](O)[C@@H]3OP(=O)(S)OC[C@H]3O[C@@H](n4ccc(=O)[nH]c4=O)[C@H](O)[C@@H]3OP(=O)(S)OC[C@H]3O[C@@H](n4ccc(=O)[nH]c4=O)[C@H](O)[C@@H]3OP(=O)(S)OCC(O)COP(=O)(S)O[C@H]3[C@@H](O)[C@H](n4ccc(=O)[nH]c4=O)O[C@@H]3COP(=O)(S)O[C@H]3[C@@H](O)[C@H](n4ccc(=O)[nH]c4=O)O[C@@H]3COP(=O)(S)O[C@H]3[C@@H](O)[C@H](n4cnc5c(N)ncnc54)O[C@@H]3COP(=O)(S)O[C@H]3[C@@H](O)[C@H](n4ccc5c(=O)[nH]c(N)nc54)O[C@@H]3NOP(=O)(S)O[C@H]3[C@@H](O)[C@H](n4ccc(=O)[nH]c4=O)O[C@@H]3CO[C@H]3[C@@H](O)[C@H](n4cnc5c(N)ncnc54)O[C@@H]3COP(=O)(S)O[C@H]3[C@@H](O)[C@H](n4ccc5c(=O)[nH]c(N)nc54)O[C@@H]3COP(=O)(S)O[C@H]3[C@@H](O)[C@H](n4ccc(N)nc4=O)O[C@@H]3COP(=O)(S)O[C@H]3[C@@H](O)[C@H](n4cnc5c(N)ncnc54)O[C@@H]3COP(=O)(S)O[C@H]3[C@@H](O)[C@H](n4ccc5c(=O)[nH]c(N)nc54)O[C@@H]3COP(=O)(S)O[C@H]3[C@@H](O)[C@H](n4ccc(=O)[nH]c4=O)O[C@@H]3CO)[C@H]2O)c(=O)n1` (some centres not stated), the remaining at 10 min in series [1] came out at 86%. Moreover, the fold change (FC) in series [2] worked out at 4.6. Further, the result in series [3] and in series [4] was inactive. In addition, the result in series [5] and in series [6] was Active.
For the molecule `Nc1ccn([C@@H]2O[C@H](COP(=O)(S)O[C@H]3[C@@H](O)[C@H](n4ccc(N)nc4=O)O[C@@H]3COP(=O)(S)O[C@H]3[C@@H](O)[C@H](n4cnc5c(N)ncnc54)O[C@@H]3COP(=O)(S)O[C@H]3[C@@H](O)[C@H](n4ccc5c(=O)[nH]c(N)nc54)O[C@@H]3COP(=O)(S)O[C@H]3[C@@H](O)[C@H](n4ccc(=O)[nH]c4=O)O[C@@H]3COP(=O)(S)O[C@H]3[C@@H](O)[C@H](n4ccc(=O)[nH]c4=O)O[C@@H]3COP(=O)(S)O[C@H]3[C@@H](O)[C@H](n4ccc(N)nc4=O)O[C@@H]3COP(=O)(S)O[C@H]3[C@@H](O)[C@H](n4cnc5c(N)ncnc54)O[C@@H]3CO)[C@@H](OP(=O)(S)OC[C@H]3O[C@@H](n4ccc(=O)[nH]c4=O)[C@H](O)[C@@H]3OP(=O)(S)OC[C@H]3O[C@@H](n4ccc5c(=O)[nH]c(N)nc54)[C@H](O)[C@@H]3OP(=O)(S)OC[C@H]3O[C@@H](n4ccc(=O)[nH]c4=O)[C@H](O)[C@@H]3OP(=O)(S)OCC(O)COP(=O)(S)O[C@H]3[C@@H](O)[C@H](n4ccc(=O)[nH]c4=O)O[C@@H]3COP(=O)(S)O[C@H]3[C@@H](O)[C@H](n4ccc5c(=O)[nH]c(N)nc54)O[C@@H]3COP(=O)(S)O[C@H]3[C@@H](O)[C@H](n4ccc(=O)[nH]c4=O)O[C@@H]3COP(=O)(S)O[C@H]3[C@@H](O)[C@H](n4ccc(N)nc4=O)O[C@@H]3COP(=O)(S)O[C@H]3[C@@H](O)[C@H](n4ccc(N)nc4=O)O[C@@H]3COP(=O)(S)O[C@H]3[C@@H](O)[C@H](n4cnc5c(N)ncnc54)O[C@@H]3COP(=O)(S)O[C@H]3[C@@H](O)[C@H](n4ccc5c(=O)[nH]c(N)nc54)O[C@@H]3COP(=O)(S)O[C@H]3[C@@H](O)[C@H](n4ccc(=O)[nH]c4=O)O[C@@H]3COP(=O)(S)O[C@H]3[C@@H](O)[C@H](n4ccc(=O)[nH]c4=O)O[C@@H]3COP(=O)(S)O[C@H]3[C@@H](O)[C@H](n4ccc(N)nc4=O)O[C@@H]3COP(=O)(S)O[C@H]3[C@@H](O)[C@H](n4cnc5c(N)ncnc54)O[C@@H]3CO)[C@H]2O)c(=O)n1` (some centres not stated), in series [1], the remaining at 10 min amounted to 63%. The fold change (FC) in series [2] was 0.7. Further, the outcome in series [3] and in series [4] was inactive. The result in series [5] and in series [6] was Active.
